Data as given in ChEMBL document CHEMBL1138611, “Oxadiazolylindazole sodium channel modulators are neuroprotective toward hippocampal neurones” (J Med Chem, 2009).
Calls of active or inactive are those of the source. The calls are words filed in the database; no cut-off is given here.

Legend:
[1] = molecular target: T1, Sodium channel protein type 8 subunit alpha (Homo sapiens, UniProt Q9UQD0); experiment: Inhibition of Nav1.6 using 20 Hz train of 20 voltage steps from -90 mV with duration of 3.5 ms at 30 uM by paired pulse protocol
[2] = molecular target: Nav1.5 (sodium channel protein type 5 subunit alpha) (Homo sapiens, UniProt Q14524); experiment: Inhibition of human Nav1.5 expressed in HEK293 cells assessed as change in membrane potential using MP-red voltage sensitive dye at 10 uM; type: cell-based; conditions: HEK293 cells expressing human Nav1.5
Procedure, shortened: (§1)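 Human Nav isoforms stably expressed in HEK293 cells with β1 subunit (Nav1.8 without β subunit), with tetrodotoxin sensitivity checked. Membrane potential change read with MP-red voltage-sensitive dye kit. Single-concentration screen at 10 µM gives percent inhibition as mean of duplicates, or an IC50 in µM where determined. Compounds come from 1 or 10 mM DMSO stocks diluted in assay buffer.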

[3] = molecular target: T1, Sodium channel protein type 8 subunit alpha; experiment: Inhibition of human Nav1.6 expressed in HEK293 cells assessed as change in membrane potential using MP-red voltage sensitive dye; type: cell-based; procedure, shortened: as §1
[4] = organism: Rattus norvegicus; experiment: Voltage-dependent inhibition of voltage-gated sodium channel in Sprague-Dawley rat hippocampal neurons at 30 uM at an initial membrane potential of -90 mV by voltage clamp technique; type: tissue-based; parameters: scale not given: the % may be the effect or the level left; conditions: Hippocampus
[5] = organism: Rattus norvegicus; experiment: Use-dependent inhibition of voltage-gated sodium channel in Sprague-Dawley rat hippocampal neurons at 30 uM using 20 Hz train of 20 voltage steps from -90 mV with duration of 3.5 ms by voltage clamp technique; type: tissue-based; conditions: Hippocampus
Procedure, shortened: (§2)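 Whole-cell voltage clamp of dissociated P14-16 Sprague-Dawley rat hippocampal neurons, with compound at 30 µM. A 20 Hz train of 20 voltage steps from -90 mV, each step 3.5 ms or 20 ms, and cumulative depression of peak sodium current during the train compared with control.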

[6] = tested on: Hippocampus; experiment: Neuroprotective activity in Wistar rat hippocampal slices assessed as ATP concentration at 50 uM relative to tetrodotoxin; type: functional
[7] = molecular target: T1, Sodium channel protein type 8 subunit alpha; experiment: Inhibition of human Nav1.6 expressed in HEK293 cells assessed as change in membrane potential at 10 uM by patch clamp technique; type: cell-based
Procedure, shortened: (§3)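 Automated parallel whole-cell patch clamp at room temperature on human Nav1.2 or Nav1.6 in HEK293 cells. Each exposure lasts 5 min, at 10 and 50 µM (lamotrigine on Nav1.2 at 30 and 100 µM), with two to four cells per concentration. Peak current inhibition is given as percent, mean of duplicate experiments (n = 2) unless noted otherwise.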

[8] = molecular target: Sodium channel protein type 10 subunit alpha (Homo sapiens) (UniProt Q9Y5Y9); experiment: Inhibition of human Nav1.8 expressed in HEK293 cells assessed as change in membrane potential using MP-red voltage sensitive dye at 10 uM; type: cell-based; procedure, shortened: as §1
[9] = organism: Rattus norvegicus; experiment: Inhibition of […] state of voltage-gated sodium channel in Sprague-Dawley rat hippocampal neurons at 30 uM using 300 ms conditioning voltage step to 0 mV followed by 15 ms period at -90 mV by paired pulse protocol; type: tissue-based; conditions: Hippocampus
Procedure, shortened: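 Paired-pulse protocol on dissociated P14-16 Sprague-Dawley rat hippocampal neurons, compound at 30 µM. A 300 ms conditioning step to 0 mV (P1), 15 ms at -90 mV, then a 10 ms test step to 0 mV (P2). Tonic inhibition at P1 compared with inhibition at P2 after slow inactivation develops.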

[10] = molecular target: Sodium channel protein type 3 subunit alpha (Homo sapiens) (UniProt Q9NY46); experiment: Inhibition of human Nav1.3 expressed in HEK293 cells assessed as change in membrane potential using MP-red voltage sensitive dye at 10 uM; type: cell-based; procedure, shortened: as §1
[11] = molecular target: Sodium channel protein type 2 subunit alpha (Homo sapiens) (UniProt Q99250); experiment: Inhibition of human Nav1.2 expressed in HEK293 cells assessed as change in membrane potential at 10 uM by patch clamp technique; type: cell-based; procedure, shortened: as §3
[12] = molecular target: T1, Sodium channel protein type 8 subunit alpha; experiment: Use-dependent inhibition of human Nav1.6 expressed in HEK293 cells at 50 uM using double-pulse protocol by patch clamp technique; type: cell-based
Procedure, shortened: (§4)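 Human Nav1.2 or Nav1.6 in HEK293 cells, automated patch clamp at room temperature with 5 min exposure. Holding potential -80 mV, prepulse -120 mV, then P1 to 0 mV for 200 ms, 200 ms at -80 mV, and P2 to 0 mV for 20 ms, repeated at 0.1 Hz. Use-dependent inhibition I = (1 − P2T/P1T) × P1C/P2C × 100; mean of duplicates.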

[13] = molecular target: Sodium channel protein type 9 subunit alpha (Homo sapiens) (UniProt Q15858); experiment: Inhibition of human Nav1.7 expressed in HEK293 cells assessed as change in membrane potential using MP-red voltage sensitive dye at 10 uM; type: cell-based; procedure, shortened: as §1
[14] = Displacement of [3H]BW202W92 from voltage-gated sodium channel in Wistar rat forebrain synaptosomes by liquid scintillation counting; type: subcellular, Brain
[15] = molecular target: Sodium channel protein type 2 subunit alpha (Homo sapiens) (UniProt Q99250); experiment: Inhibition of human Nav1.2 expressed in HEK293 cells assessed as change in membrane potential at 50 uM by patch clamp technique; type: cell-based; procedure, shortened: as §3
[16] = molecular target: T1, Sodium channel protein type 8 subunit alpha; experiment: Inhibition of human Nav1.6 expressed in HEK293 cells assessed as change in membrane potential at 50 uM by patch clamp technique; type: cell-based; procedure, shortened: as §3
[17] = organism: Rattus norvegicus; experiment: Voltage-dependent inhibition of voltage-gated sodium channel in Sprague-Dawley rat hippocampal neurons at 30 uM at an initial membrane potential of -70 mV by voltage clamp technique; type: tissue-based; parameters: scale not given: the % may be the effect or the level left; conditions: Hippocampus
[18] = molecular target: T1, Sodium channel protein type 8 subunit alpha; experiment: Use-dependent inhibition of human Nav1.6 expressed in HEK293 cells at 10 uM using double-pulse protocol by patch clamp technique; type: cell-based; procedure, shortened: as §4
[19] = molecular target: Cytochrome P450 2D6 (Homo sapiens, UniProt P10635); experiment: Inhibition of human recombinant CYP2D6; type: ADME
[20] = Inhibition of voltage-gated sodium channel in Wistar rat forebrain synaptosomes assessed as inhibition of [14C]guanidium ion flux; type: subcellular, Brain
[21] = molecular target: Sodium channel protein type 4 subunit alpha (Homo sapiens) (UniProt P35499); experiment: Inhibition of human Nav1.4 expressed in HEK293 cells assessed as change in membrane potential using MP-red voltage sensitive dye at 10 uM; type: cell-based; procedure, shortened: as §1
[22] = molecular target: Sodium channel protein type 2 subunit alpha (Homo sapiens) (UniProt Q99250); experiment: Use-dependent inhibition of human Nav1.2 expressed in HEK293 cells at 50 uM using double-pulse protocol by patch clamp technique; type: cell-based; procedure, shortened: as §4
[23] = molecular target: Sodium channel protein type 1 subunit alpha (Homo sapiens) (UniProt P35498); experiment: Inhibition of human Nav1.1 expressed in HEK293 cells assessed as change in membrane potential using MP-red voltage sensitive dye at 10 uM; type: cell-based; procedure, shortened: as §1
[24] = molecular target: Sodium channel protein type 2 subunit alpha (Homo sapiens) (UniProt Q99250); experiment: Use-dependent inhibition of human Nav1.2 expressed in HEK293 cells at 10 uM using double-pulse protocol by patch clamp technique; type: cell-based; procedure, shortened: as §4
[25] = organism: Rattus norvegicus; experiment: Use-dependent inhibition of voltage-gated sodium channel in Sprague-Dawley rat hippocampal neurons at 30 uM using 20 Hz train of 20 voltage steps from -90 mV with duration of 20 ms by voltage clamp technique; type: tissue-based; conditions: Hippocampus; procedure, shortened: as §2
[26] = molecular target: T2, Cytochrome P450 1A2 (Homo sapiens, UniProt P05177); experiment: Inhibition of human recombinant CYP1A2; type: ADME
T2 sequence (P05177 whole entry): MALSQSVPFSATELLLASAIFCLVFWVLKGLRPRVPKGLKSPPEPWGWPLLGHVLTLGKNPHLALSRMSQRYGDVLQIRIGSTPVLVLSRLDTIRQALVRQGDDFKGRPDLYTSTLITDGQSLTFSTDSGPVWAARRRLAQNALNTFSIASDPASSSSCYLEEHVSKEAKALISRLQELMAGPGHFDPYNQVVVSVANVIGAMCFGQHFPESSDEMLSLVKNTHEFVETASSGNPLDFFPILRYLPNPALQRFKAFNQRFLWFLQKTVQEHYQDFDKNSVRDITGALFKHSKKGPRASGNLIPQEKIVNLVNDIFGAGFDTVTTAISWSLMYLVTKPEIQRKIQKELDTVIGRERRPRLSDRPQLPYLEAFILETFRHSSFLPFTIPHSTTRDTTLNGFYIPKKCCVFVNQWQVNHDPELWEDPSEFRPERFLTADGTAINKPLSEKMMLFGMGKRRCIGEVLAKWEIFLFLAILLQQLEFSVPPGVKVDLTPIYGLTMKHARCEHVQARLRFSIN

[27] = molecular target: T1, Sodium channel protein type 8 subunit alpha; experiment: Inhibition of human Nav1.6 expressed in HEK293 cells assessed as change in membrane potential using MP-red voltage sensitive dye at 10 uM; type: cell-based; procedure, shortened: as §1
[28] = molecular target: Sodium channel protein type 2 subunit alpha (Homo sapiens) (UniProt Q99250); conditions: HEK293, 30 uM
[29] = molecular target: Sodium channel protein type 2 subunit alpha (Homo sapiens) (UniProt Q99250); conditions: HEK293, 30 uM; remark: listed apart in the source
[30] = molecular target: Sodium channel protein type 2 subunit alpha (Homo sapiens) (UniProt Q99250); conditions: HEK293, 100 uM
[31] = molecular target: Sodium channel protein type 2 subunit alpha (Homo sapiens) (UniProt Q99250); conditions: HEK293, 100 uM; remark: listed apart in the source
[32] = tested on: Hippocampus; experiment: Neuroprotective activity in Wistar rat hippocampal slices assessed as ATP concentration at 30 uM relative to tetrodotoxin; type: functional
[33] = tested on: Hippocampus; experiment: Neuroprotective activity in Wistar rat hippocampal slices assessed as ATP concentration at 3 uM relative to tetrodotoxin; type: functional

Sodium channel protein type 9 subunit alpha (Homo sapiens), sequence (Q15858 whole entry, looked up): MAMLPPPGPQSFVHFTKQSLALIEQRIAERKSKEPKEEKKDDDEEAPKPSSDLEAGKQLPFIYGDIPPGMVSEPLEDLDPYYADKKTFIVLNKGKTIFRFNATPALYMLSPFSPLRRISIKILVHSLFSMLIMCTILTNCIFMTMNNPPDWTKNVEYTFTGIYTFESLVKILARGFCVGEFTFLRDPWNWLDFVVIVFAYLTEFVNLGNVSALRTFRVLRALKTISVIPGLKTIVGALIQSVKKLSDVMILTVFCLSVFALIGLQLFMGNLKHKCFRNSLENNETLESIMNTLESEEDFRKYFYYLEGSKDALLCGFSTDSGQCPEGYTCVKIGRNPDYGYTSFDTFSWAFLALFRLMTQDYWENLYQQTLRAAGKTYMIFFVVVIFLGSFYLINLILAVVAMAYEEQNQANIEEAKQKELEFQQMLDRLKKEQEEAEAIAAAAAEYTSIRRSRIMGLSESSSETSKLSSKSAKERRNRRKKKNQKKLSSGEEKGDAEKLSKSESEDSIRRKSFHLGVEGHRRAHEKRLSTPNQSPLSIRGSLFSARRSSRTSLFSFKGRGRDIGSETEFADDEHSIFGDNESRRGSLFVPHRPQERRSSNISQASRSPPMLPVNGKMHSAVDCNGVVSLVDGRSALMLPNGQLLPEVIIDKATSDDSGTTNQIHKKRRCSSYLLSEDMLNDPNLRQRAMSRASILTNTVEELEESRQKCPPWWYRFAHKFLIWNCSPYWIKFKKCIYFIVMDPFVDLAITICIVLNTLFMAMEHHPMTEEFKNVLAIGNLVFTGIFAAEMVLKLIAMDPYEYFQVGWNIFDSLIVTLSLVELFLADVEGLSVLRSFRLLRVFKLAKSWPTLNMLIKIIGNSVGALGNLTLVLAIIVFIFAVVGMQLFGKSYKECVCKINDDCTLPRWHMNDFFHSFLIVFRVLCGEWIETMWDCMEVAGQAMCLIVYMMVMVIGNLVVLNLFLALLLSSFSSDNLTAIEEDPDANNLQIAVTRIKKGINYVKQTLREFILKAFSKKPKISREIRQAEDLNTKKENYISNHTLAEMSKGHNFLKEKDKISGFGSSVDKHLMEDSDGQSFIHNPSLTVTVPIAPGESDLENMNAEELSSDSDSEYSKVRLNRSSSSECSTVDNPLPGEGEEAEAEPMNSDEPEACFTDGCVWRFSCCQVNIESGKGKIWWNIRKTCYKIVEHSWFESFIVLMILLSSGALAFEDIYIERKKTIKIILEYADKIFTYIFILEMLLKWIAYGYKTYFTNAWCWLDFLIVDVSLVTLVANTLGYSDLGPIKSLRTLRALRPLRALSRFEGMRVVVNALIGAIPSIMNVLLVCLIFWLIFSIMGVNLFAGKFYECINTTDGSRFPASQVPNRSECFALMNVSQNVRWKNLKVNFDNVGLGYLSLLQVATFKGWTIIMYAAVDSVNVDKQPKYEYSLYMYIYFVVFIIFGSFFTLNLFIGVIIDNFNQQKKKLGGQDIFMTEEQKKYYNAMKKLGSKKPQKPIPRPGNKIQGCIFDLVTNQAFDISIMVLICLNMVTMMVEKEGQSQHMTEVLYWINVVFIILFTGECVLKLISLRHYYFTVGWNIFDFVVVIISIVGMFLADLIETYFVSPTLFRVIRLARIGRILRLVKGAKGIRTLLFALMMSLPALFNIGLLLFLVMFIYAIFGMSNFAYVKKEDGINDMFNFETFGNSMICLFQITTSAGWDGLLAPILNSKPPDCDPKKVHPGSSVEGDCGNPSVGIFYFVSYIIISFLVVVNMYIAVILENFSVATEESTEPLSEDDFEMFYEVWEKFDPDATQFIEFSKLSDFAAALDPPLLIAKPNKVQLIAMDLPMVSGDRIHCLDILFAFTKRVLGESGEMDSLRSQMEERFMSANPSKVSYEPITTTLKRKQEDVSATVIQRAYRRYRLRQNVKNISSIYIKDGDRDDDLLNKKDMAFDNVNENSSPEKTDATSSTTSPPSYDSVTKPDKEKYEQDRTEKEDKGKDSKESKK
Sodium channel protein type 2 subunit alpha (Homo sapiens), sequence (Q99250 whole entry, looked up): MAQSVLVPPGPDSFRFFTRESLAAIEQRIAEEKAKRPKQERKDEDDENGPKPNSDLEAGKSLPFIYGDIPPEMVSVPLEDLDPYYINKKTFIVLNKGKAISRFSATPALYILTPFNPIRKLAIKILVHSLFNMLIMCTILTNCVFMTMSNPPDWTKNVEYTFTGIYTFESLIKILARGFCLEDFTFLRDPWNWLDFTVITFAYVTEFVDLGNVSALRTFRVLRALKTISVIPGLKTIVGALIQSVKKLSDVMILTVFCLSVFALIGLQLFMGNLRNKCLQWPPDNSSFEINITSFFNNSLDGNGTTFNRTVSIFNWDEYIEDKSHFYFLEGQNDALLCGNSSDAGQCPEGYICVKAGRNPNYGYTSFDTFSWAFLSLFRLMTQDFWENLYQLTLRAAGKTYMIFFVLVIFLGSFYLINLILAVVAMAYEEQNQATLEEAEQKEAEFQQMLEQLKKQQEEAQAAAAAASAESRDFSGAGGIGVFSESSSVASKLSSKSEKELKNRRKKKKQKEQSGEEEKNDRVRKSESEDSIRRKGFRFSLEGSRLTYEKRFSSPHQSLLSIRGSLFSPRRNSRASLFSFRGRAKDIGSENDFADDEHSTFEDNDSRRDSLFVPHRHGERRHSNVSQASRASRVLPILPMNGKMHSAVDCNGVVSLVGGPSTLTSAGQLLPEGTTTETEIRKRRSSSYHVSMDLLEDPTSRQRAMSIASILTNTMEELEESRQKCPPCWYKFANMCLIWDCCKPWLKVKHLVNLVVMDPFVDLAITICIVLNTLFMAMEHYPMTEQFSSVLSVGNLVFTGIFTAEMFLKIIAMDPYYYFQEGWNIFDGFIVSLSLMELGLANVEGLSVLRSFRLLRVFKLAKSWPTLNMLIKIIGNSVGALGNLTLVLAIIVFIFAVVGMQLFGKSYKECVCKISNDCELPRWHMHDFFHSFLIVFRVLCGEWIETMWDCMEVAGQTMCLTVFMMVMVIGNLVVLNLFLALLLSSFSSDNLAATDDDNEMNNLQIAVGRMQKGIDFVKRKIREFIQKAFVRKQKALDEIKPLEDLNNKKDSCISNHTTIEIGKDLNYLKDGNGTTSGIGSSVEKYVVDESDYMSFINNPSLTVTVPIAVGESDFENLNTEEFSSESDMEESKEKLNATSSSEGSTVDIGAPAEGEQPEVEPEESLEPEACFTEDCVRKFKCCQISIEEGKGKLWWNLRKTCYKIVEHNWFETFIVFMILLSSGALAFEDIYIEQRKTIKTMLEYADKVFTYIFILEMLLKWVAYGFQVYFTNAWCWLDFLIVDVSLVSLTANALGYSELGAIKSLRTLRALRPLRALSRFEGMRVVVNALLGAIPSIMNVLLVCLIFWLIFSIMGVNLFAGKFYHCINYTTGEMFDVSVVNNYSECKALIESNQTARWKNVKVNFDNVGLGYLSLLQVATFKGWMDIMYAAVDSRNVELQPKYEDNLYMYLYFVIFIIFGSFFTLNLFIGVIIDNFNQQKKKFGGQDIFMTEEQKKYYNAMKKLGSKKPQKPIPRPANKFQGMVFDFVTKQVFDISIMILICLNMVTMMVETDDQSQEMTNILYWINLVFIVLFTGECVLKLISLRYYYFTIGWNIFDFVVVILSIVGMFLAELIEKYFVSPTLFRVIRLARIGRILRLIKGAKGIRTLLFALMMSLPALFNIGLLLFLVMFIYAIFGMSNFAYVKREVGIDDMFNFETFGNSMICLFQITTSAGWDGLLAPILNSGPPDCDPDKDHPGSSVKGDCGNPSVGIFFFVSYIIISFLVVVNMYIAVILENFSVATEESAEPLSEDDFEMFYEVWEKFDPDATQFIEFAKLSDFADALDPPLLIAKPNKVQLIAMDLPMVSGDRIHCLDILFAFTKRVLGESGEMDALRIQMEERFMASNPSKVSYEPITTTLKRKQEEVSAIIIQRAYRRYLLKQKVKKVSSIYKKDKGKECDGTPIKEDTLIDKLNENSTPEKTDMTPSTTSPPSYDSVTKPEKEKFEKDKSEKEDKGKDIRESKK
Cytochrome P450 2D6, sequence (P10635 whole entry): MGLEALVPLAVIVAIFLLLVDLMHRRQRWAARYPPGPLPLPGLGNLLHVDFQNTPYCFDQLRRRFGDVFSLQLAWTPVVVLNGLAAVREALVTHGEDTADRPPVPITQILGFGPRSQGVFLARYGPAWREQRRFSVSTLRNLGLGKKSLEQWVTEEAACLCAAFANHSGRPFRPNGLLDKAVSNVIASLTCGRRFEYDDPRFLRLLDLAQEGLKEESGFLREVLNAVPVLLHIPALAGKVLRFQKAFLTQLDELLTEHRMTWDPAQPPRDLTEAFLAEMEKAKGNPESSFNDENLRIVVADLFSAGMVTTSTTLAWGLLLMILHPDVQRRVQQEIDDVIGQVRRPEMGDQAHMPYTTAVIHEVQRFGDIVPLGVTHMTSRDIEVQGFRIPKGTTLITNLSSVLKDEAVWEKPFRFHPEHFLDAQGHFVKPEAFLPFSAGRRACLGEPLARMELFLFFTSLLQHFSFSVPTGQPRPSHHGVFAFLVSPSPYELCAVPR

NCc1noc(-c2c3ccccc3nn2Cc2ccccc2)n1
Activity [1]: Active
inhibition at 10 µM [2]: 81%
IC50 [3]: 1030 nM
Activity [4]: 10%
Activity [5]: Active
Activity [6]: 63%
inhibition [7]: 10.2%
inhibition [8]: 84%
Activity [9]: Active
inhibition [10]: 78%
inhibition [11]: 13%
inhibition [12]: 65.8%
inhibition [13]: 92%
IC50 [14]: 6700 nM
inhibition [15]: 33.8%
inhibition [16]: 31.5%
Activity [17]: 60%
inhibition [18]: 29%
IC50 [19]: > 10000 nM
IC50 [20]: 44200 nM
inhibition [21]: 98%
inhibition [22]: 70.8%
inhibition [23]: 51%
inhibition [24]: 35.8%
Activity [25]: Active
IC50 [26]: 315 nM

Nc1nnc(-c2cccc(Cl)c2Cl)c(N)n1 [LAMOTRIGINE]
inhibition at 10 µM [2]: 40%
inhibition [27]: 23%
inhibition [28]: 7.9%
inhibition [29]: 4.1%
inhibition [8]: 46%
inhibition [10]: 22%
inhibition [30]: 17%
inhibition [31]: 18.1%
inhibition [13]: 45%
IC50 [14]: 2600 nM
IC50 [20]: 219000 nM
inhibition [21]: 21%
Activity [32]: 33%
inhibition [23]: 44%

CN1CCN(c2ncc(-c3cc(Cl)cc(Cl)c3Cl)c(N)n2)CC1 [SIPATRIGINE]
inhibition at 10 µM [2]: 97%
inhibition [27]: 70%
inhibition [7]: 10.4%
inhibition [8]: 76%
inhibition [10]: 61%
inhibition [11]: 21.6%
inhibition [12]: 63.2%
inhibition [13]: 67%
inhibition [15]: 75.2%
inhibition [16]: 43.4%
inhibition [18]: 37%
inhibition [21]: 97%
inhibition [22]: 84.6%
Activity [32]: 57%
inhibition [23]: 55%
inhibition [24]: 40.1%

NCc1noc(-c2nn(Cc3ccccc3)c3ccccc23)n1
inhibition at 10 µM [2]: 48%
IC50 [3]: 660 nM
Activity [6]: 99%
inhibition [7]: 9.5%
inhibition [8]: 90%
Activity [9]: Active
inhibition [10]: 79%
inhibition [11]: 6.6%
inhibition [12]: 18.7%
inhibition [13]: 59%
IC50 [14]: 3300 nM
inhibition [15]: 10.8%
inhibition [16]: 40.9%
inhibition [18]: 1.1%
IC50 [19]: 90 nM
IC50 [20]: 17500 nM
inhibition [21]: 97%
inhibition [22]: 14.7%
inhibition [23]: 48%
inhibition [24]: 1.9%
IC50 [26]: 9 nM

Nc1nc(N)c(-c2cc(Cl)cc(Cl)c2Cl)c(CF)n1
inhibition at 10 µM [2]: 39%
inhibition [27]: 37%
inhibition [7]: 2.3%
Activity [33]: 93%
inhibition [8]: 86%
inhibition [10]: 100%
inhibition [11]: 0.7%
inhibition [12]: 97.3%
inhibition [13]: 44%
IC50 [14]: 40 nM
inhibition [15]: 75.2%
inhibition [16]: 62.7%
inhibition [18]: 81.4%
IC50 [20]: 2600 nM
inhibition [21]: 98%
inhibition [22]: 88.5%
inhibition [23]: 56%
inhibition [24]: 43.4%
